# Read-outs that look alike come from different tables or passages of the source.
# Experiments:
# [1] = molecular target: T1, dSERT (Drosophila melanogaster, UniProt P51905); assay: two-electrode voltage clamp of 5-HT-induced current in Xenopus oocytes; assay type: cell-based; conditions: 10 μM 5-HT, ND96, −50 mV, room temperature
# T1 sequence (P51905 1-622): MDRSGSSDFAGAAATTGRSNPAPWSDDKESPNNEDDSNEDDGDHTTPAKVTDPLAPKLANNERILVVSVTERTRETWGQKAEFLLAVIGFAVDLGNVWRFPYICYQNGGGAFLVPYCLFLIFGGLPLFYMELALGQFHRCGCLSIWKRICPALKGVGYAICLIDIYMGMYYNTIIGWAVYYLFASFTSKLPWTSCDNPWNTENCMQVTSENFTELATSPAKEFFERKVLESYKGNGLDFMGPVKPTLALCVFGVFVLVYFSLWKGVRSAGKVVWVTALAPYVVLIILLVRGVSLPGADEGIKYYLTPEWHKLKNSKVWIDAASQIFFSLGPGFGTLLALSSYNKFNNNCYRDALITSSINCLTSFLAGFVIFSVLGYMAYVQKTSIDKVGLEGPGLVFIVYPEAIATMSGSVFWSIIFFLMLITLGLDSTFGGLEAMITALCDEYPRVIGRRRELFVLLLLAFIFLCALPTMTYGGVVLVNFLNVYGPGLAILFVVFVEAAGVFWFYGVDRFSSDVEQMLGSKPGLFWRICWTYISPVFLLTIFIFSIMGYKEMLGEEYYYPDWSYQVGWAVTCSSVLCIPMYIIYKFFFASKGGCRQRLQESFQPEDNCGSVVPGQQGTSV
# [2] = molecular target: T1, dSERT; assay: inhibition of [3H]5-HT uptake in Xenopus oocytes; assay type: cell-based
# Summary of the method: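 Xenopus oocytes: defolliculated in collagenase A, kept at 18°C in supplemented ND96, injected with 50 ng dSERT cRNA, used 2–4 days later. Uptake ran 20 min in ND96 with 200 nM [3H]5-HT plus increasing competitor. Stopped by removal and six ND96 washes; SDS-solubilised at 60°C, 2 h; scintillation counted. Uninjected same-batch oocytes subtracted; normalised to no-drug control; one-site competition fit.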
# [3] = read-out: Ki (μM ± SEM) / dSERT, 200 nM [3H]5-HT, 20 min, ND96
smiles,measurement,setting,value
CCN(CC)Cc1cc(Nc2ccnc3cc(Cl)ccc23)ccc1O [Amodiaquin],% inhibition of I5HT at 100 μM,[1],"amodiaquin, which did not impact 5-HT uptake, was as affective as quinine"
CCN(CC)CCCC(C)Nc1ccnc2cc(Cl)ccc12 (stereo not shown) [Chloroquine],% inhibition of I5HT at 100 μM,[1],quinidine > cinchonine > quinacrine > chloroquine > quinine = amodiaquin = cinchonidine
C=C[C@H]1CN2CC[C@H]1C[C@H]2[C@H](O)c1ccnc2ccccc12 [Cinchonidine],Ki,[2]; [3],330 ± 19 µM
C=C[C@H]1C[N@@]2CC[C@H]1C[C@@H]2[C@@H](O)c1ccnc2ccccc12 [Cinchonine],Ki,[2]; [3],6.4 ± 0.05 µM
C=C[C@H]1C[N@@]2CC[C@H]1C[C@@H]2[C@@H](O)c1ccnc2ccc(OC)cc12 [Quinidine],Ki,[2],1.8 ± 0.11 µM
C=C[C@H]1C[N@@]2CC[C@H]1C[C@H]2[C@H](O)c1ccnc2ccc(OC)cc12 [Quinine],Ki,[2],102 ± 24 µM
CCN(CC)CCCC(C)Nc1c2ccc(Cl)cc2nc2ccc(OC)cc12 (stereo not shown) [quinacrine],% inhibition of I5HT at 100 μM,[1],quinidine > cinchonine > quinacrine > chloroquine > quinine = amodiaquin = cinchonidine

# Reference: PMC5553891 (Neurochemistry international, 2013)
